Most compounds without a hit are left out; they make up all but 1% or so of the library.
Fh CTSL1 inh: cathepsin L1 inhibition, PFM18AAP counter-screen | inhibition, % at 5.96 µM | hit rate 0.49% among 300,000 | AID 1906 | recombinant F. hepatica cathepsin L1, Z-Leu-Arg-MCA fluorescence;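 active means inhibition above the mean of all tested compounds plus 3 SD, set per screening campaign, cut at about 17% in these data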;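 further: 0% = plate median of test compound wells and 100% = 1 µM Z-Phe-Ala-diazomethylketone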
Arrestin-AP2 inh: human beta-arrestin and AP2 interaction inhibition. FITC-arrestin peptide / GST-AP2 beads, flow cytometry; AP2 beta2 appendage carries R879A mutation. inhibition, % at 10 µM. hit rate 0.31% among 340,000. AID 504490;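 active means inhibition above a set limit, near 3 SD of compounds lacking own fluorescence, cut at about 54% in these data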;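 further: plate controls were DMSO wells for no effect and 5 µM unlabelled arrestin peptide for full effect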
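Assay system: GST-AP2 R879A bound to glutathione beads, E. coli-expressed; Medium: PBS with 0.05% Tween 20 and 0.1% BSA; Also added: fluorescein-tagged arrestin peptide at 50 nM final; Timing: 12 min plus 1 h, RT; Measured by: flow cytometry, FL1 (488/535 nm); Evaluation: percent drop in bead-associated FITC signal.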
p-CIP stab down: p/CIP protein destabilization. hit rate 0.01% among 290,000. Q05BA5. decrease of EGFP signal, % at 10 µM. F442A p/CIP-EGFP cells, EGFP fluorescence, 16 h;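 active means EGFP signal decrease of at least 30% at 10 µM or well 3 SD below plate mean, unless failing retest; inactive means the rest, including hits failing retest or dose response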
Hep lipid drop: hepatic lipid droplet formation modulation; AML12 mouse hepatocytes, oleate lipid droplets, BODIPY imaging; inhibition, % at 6.5 µM; hit rate 0.4% among 240,000; AID 1656;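 active means lipid droplet intensity inhibited by at least 50%, with more than 500 cells counted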
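Assay system: AML12 hepatocytes (mouse); Probe or stimulus: oleic acid at 100 µM to induce lipid droplet formation; Dosing: compound at 6.5 µM only; Schedule: compound with oleate, overnight; Detection: fluorescence imaging, 20x objective, two fields per well; Measure: % inhibition of lipid droplet signal.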
Arr AP2 CP1: inhibitors of human beta-arrestin and AP2 interaction; hit rate 2% among 1,300; AID 504908; GST-AP2 beads, FITC arrestin peptide binding, flow cytometry; GST-fused beta2-adaptin appendage, R879A mutant; shares compounds with Arrestin-AP2 inh; inhibition, % at 10 µM;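 active means inhibition above a set limit, roughly 3 SD of non-fluorescent compound noise, cut at about 38% in these data; inactive means inhibition at or below that limit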;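 further: loss of bead fluorescence from 50 nM FITC arrestin peptide bound to appendage; 0% = negative control wells and 100% = excess unlabelled arrestin peptide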
GST GSH counter: disrupts GST binding to glutathione beads, arrestin-AP2 artifact; shares compounds with Arrestin-AP2 inh; GST-fluorescein binding to GSH beads, fluorescence, counter-screen; inhibition, % at 10 µM; hit rate 2% among 1,300; AID 588338;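 active means inhibition above 50%, about 3 SD of the inhibition seen with non-fluorescent compounds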;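 further: fluorescein maleimide labelled GST captured on 4 micron glutathione beads; higher means more loss of bead fluorescence from quenching or blocked binding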
The depositor's hits bear a star; / = not tested or not shown.

SMILES | Fh CTSL1 inh | Arrestin-AP2 inh | p-CIP stab down | Hep lipid drop | Arr AP2 CP1 | GST GSH counter
CCN(CC)S(=O)(=O)c1ccc(NC(=O)c2ccc(N(C)S(C)(=O)=O)cc2)cc1 | -7.5 | -7.8 | 3.8 | 2.4 | / | /
CC(Sc1ccc(Cl)cc1)C(=O)N(C)CC(=O)Nc1ccc(N2CCOCC2)cc1 (stereo not drawn) | 0.5 | 56.4* | / | / | 5.5 | -7.0
CCN1/C(=C/C(C)=C/c2sc3ccccc3[n+]2CC)Sc2ccccc21 | -0.4 | 85.9* | -5.4 | -82.1 | 71.2* | 48.2
O=C(Nc1cnc2ccccc2c1)C1COc2ccccc2O1 (stereo not drawn) | 3.0 | 69.4* | -5.1 | / | 3.5 | 2.1
COc1ccc(-c2csc3ncnc(N4CCN(c5ccccc5O)CC4)c23)cc1 | 1.3 | 55.8* | -1.0 | -29.8 | -12.0 | -3.3
CC(C)NC(=O)Cn1nc(C(F)(F)F)c2c1CCC2 | 3.3 | 1.4 | -4.5 | -3.8 | / | /
O=C(Nc1cccc(F)c1)Nc1cnccn1 | -3.5 | 1.0 | -7.5 | -2.0 | -6.7 | -5.8
Cc1cc(C(=O)Nc2cccc(S(=O)(=O)N3CCOCC3)c2)c2ccccc2n1 | / | 30.8 | / | / | -11.9 | -4.9
Nc1[nH]n(-c2ccccc2)c(=O)c1N=Nc1ccccc1 | 1.8 | 6.6 | -3.5 | 11.2 | / | /
O=C(Nc1ccc(NC(=S)NC(=O)c2ccccc2Cl)cc1)c1cccc(Cl)c1 | 1.8 | 59.1* | / | / | 9.4 | -0.1
COc1ccc(S(=O)(=O)N2CCCCCC2)cc1C(=O)NCc1ccco1 | / | 4.3 | / | / | / | /
O=C1Cc2cc(S(=O)(=O)NCc3ccc(F)cc3)ccc2N1 | / | 11.2 | / | / | / | /
COc1ccc(NC(=O)Nc2cc(C)ccn2)cc1 | / | 0.3 | / | / | / | /
COc1ccc(Br)cc1CNC(=O)CCNC(=O)Cn1ccc2ccccc2c1=O | 0.1 | 57.0* | -11.6 | -3.3 | 1.4 | 0.5
N/C(=N\OS(=O)(=O)c1ccc(Cl)cc1)c1cccnc1 | -3.3 | 0.1 | 5.2 | -16.7 | / | /
COc1ccc(OC)c(-c2csc(NC(=O)COC(=O)C3(C)CC3(Cl)Cl)n2)c1 (stereo not drawn) | / | -6.7 | / | / | / | /
O=C(Cn1nnc(-c2ccc(F)cc2)n1)Nc1ccc2c(c1)OCCO2 | 3.8 | 33.9 | -25.0 | -5.6 | / | /
CC1(c2cccc(Br)c2)NC(=O)N(CC(=O)NC2CCCCC2)C1=O (stereo not drawn) | / | 21.1 | / | / | / | /
CCn1c(=O)n(CC)c2cc(N3CCCC3)c(NC(=O)c3cc(Br)ccc3OC)cc21 | 11.3 | / | -4.0 | 10.0 | 4.0 | 1.5
O=C(Nc1cccc(S(=O)(=O)N2CCCCC2)c1)c1cc(=O)[nH]c2ccccc12 | / | 1.3 | / | / | -6.7 | -4.5
CC12CCC(=O)N1C(C(=O)N1CCN(S(=O)(=O)c3cccc(C(F)(F)F)c3)CC1)CS2 (stereo not drawn) | -1.9 | 56.5* | / | / | -0.5 | -3.8
O=C(Nc1ccccc1N1CCCC1)c1ccc(Br)o1 | 3.7 | 29.2 | -6.9 | -4.2 | / | /
CCOC(=O)C1(Cc2cccc(OC)c2)CCN(Cc2cccc(OC)c2O)CC1 | -1.6 | 7.7 | -0.7 | 0.2 | / | /
COc1ccc(N2CCN(C(=O)Cn3ncc4c([nH]c5ccccc54)c3=O)CC2)cc1 | 3.3 | 1.8 | -17.5 | -8.9 | / | /
O=C(CSc1nc(O)c(-c2ccccc2)c(=O)[nH]1)N1CCOCC1 | -2.2 | -46.0 | 14.9 | 4.4 | / | /
SMILES | Fh CTSL1 inh | Arrestin-AP2 inh | p-CIP stab down | Hep lipid drop | Arr AP2 CP1 | GST GSH counter
CCOC(=O)C1=C(COC(=O)CCOc2ccccc2C)NC(=O)NC1C (stereo not drawn) | -32.8 | 0.7 | / | / | -9.8 | -8.4
CCn1c(=O)n(CC(=O)NCc2ccccc2OC)c(=O)c2ccccc21 | -0.5 | -7.5 | -3.8 | 12.6 | / | /
CN1C(=O)NC(c2ccc(O)cc2)C2=C1CN(c1cccc3ccccc13)C2=O (stereo not drawn) | -0.1 | -3.9 | 5.8 | -0.9 | -6.3 | 5.9
COc1ccc(C2C(C(=O)c3ccc(C)o3)=C(O)C(=O)N2c2cc(C)on2)cc1OC (stereo not drawn) | 1.4 | 4.4 | 3.1 | / | / | /
CC(C)OC(=O)CSc1nc(Cc2ccccc2)nc2ccccc12 | 2.5 | 71.3* | 5.6 | -10.2 | -10.5 | 0.1
CC(C)(C)c1ccc(OCCCC(=O)NNC(=O)c2ccccc2O)cc1 | 3.2 | -7.1 | / | / | / | /
Cc1cccc2cc(CN(CCN3CCOCC3)C(=O)Nc3ccccc3F)c(=O)[nH]c12 | 3.6 | -7.7 | 1.3 | 8.2 | / | /
c1ccc(Nc2cccc(Nc3ccccc3)n2)cc1 | 0.9 | 61.3* | -1.1 | 11.9 | 19.7 | 5.9
Cc1cccc(NC(=S)Nc2ccc(Oc3ccccc3)cc2)n1 | 2.4 | -3.5 | 3.4 | 3.8 | / | /
O=C(CCCCCNC(=O)c1ccccc1)N/N=C/c1ccc(O)cc1O | -1.4 | 59.8* | -4.3 | -3.0 | -3.7 | 5.0
Cc1cccc(N2N=C(C(=O)Nc3nc(C)cs3)CCC2=O)c1 | 4.0 | -10.8 | -5.4 | -0.3 | / | /
CC(/C=C\C=C\c1ccccc1)=N\NC(=O)c1cncc(Br)c1 | 6.9 | 92.5* | 3.0 | -1.0 | 4.5 | 7.5
O=C(CSc1c[nH]c2ccccc12)NC1CCCC1 | -3.7 | -4.7 | -1.7 | -2.7 | / | /
O=C(COC(=O)c1c2c(nc3ccccc13)/C(=C\c1ccco1)CC2)NC1CCCC1 | / | 0.1 | / | / | / | /
COc1ccc(Cl)cc1NS(=O)(=O)c1cccc(C(=O)NCC2(N(C)C)CCCCC2)c1 | / | 39.4 | -1.5 | 3.6 | 4.2 | -2.2
CC(=O)Nc1c(C)nn(-c2ccc([N+](=O)[O-])cc2)c1C | 2.0 | 54.0* | -9.0 | 9.6 | -3.4 | -10.4
NS(=O)(=O)c1ccc(NC(=O)C2C3C=CC(C3)C2C(=O)O)cc1 (stereo not drawn) | -2.3 | 57.8* | -0.4 | 7.3 | 24.1 | -7.0
O=C(c1ccccc1F)N(NC(=O)C(O)(c1ccccc1)c1ccccc1)c1ccccc1 | 0.1 | 87.0* | -9.3 | -12.8 | -7.0 | 2.0
COc1ccccc1OCC(=O)N1CCN(c2ccccc2OC)CC1 | -2.0 | -0.8 | 18.0 | -17.0 | / | /
CCOc1ccc(NC(=O)CS(=O)CC(=O)Nc2cccnc2)cc1 (stereo not drawn) | 3.9 | 6.7 | 0.2 | 19.6 | / | /
COc1ccc(S(=O)(=O)N2CCCC(C(=O)N3CCCC3)C2)cc1OC (stereo not drawn) | -0.2 | 69.1* | / | / | -8.6 | -9.8
CCOC(=O)C1=C(COC(=O)c2ccc(C)s2)NC(=O)NC1C (stereo not drawn) | 2.9 | 30.8 | / | / | / | /
CC(C)OC(=O)/C(=C\c1ccc2c(c1)c1ccccc1n2C)NC(=O)c1ccccc1 | 6.8 | 0.2 | 1.3 | / | / | /
CCOc1ccccc1N(C(=O)CNC(=O)c1ccco1)C(C(=O)NC1CCCC1)c1ccncc1 (stereo not drawn) | -5.8 | -7.1 | -5.9 | -6.1 | / | /
COc1ccc(NS(=O)(=O)c2cccc(C(=O)NCC(c3ccccc3)N(C)C)c2)cc1 (stereo not drawn) | 7.0 | -0.4 | / | / | / | /
CC(=O)OC(COc1ccccc1)Cn1cnc2ccccc21 (stereo not drawn) | -6.6 | 54.7* | -20.5 | -2.6 | -6.2 | -12.0
COc1ccc(S(=O)(=O)NCC(c2ccc3c(c2)OCO3)N2CCN(C)CC2)cc1OC (stereo not drawn) | -1.0 | 23.6 | / | / | / | /
O=C(NNC(=O)c1ccc(Cl)nc1)c1ccncc1 | / | 57.0* | / | / | -4.0 | -4.6

Screens (PubChem)
